The target in assay [1] is Vasopressin V1 receptor (Rattus norvegicus, UniProt P48974+P30560). The experiment in a line: Inhibitory activity against arginine vasopressin V1 receptor using [3H]AVP as radioligand in rat liver. In short, it runs like this:
(§1)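 Competition binding on plasma membrane preparations, with [3H]AVP (80 Ci/mmol, 1–2 nM) and graded test compound, in 100 mM Tris-HCl pH 7.5, 5 mM MgCl2, 1 mM EDTA, 0.1% BSA, ≤1% final DMSO. Incubated 20 min at 37 °C, stopped with ice-cold Tris pH 8.0, filtered on GF/B. Nonspecific binding: 1 μM AVP. IC50 by regression of displacement curves; n = 3, mean ± SEM.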

For assay [2], the target named is Vasopressin V1 receptor (Homo sapiens, UniProt P37288+P47901). The experiment in a line: Inhibitory activity against arginine vasopressin V1 receptor using [3H]AVP as radioligand in human platelet. Summed up: as §1
Assay [3] has as its system Rattus norvegicus. The experiment in a line: Antagonistic effect against AVP-induced hypertension in rats after intravenous administration. In kind it is functional. Particulars: read-out: ID50 (the source's name). In short, it runs like this:
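Male Sprague Dawley rats (250–350 g) under urethane anaesthesia (1.3 g/kg ip), with femoral artery and vein catheters, held at 37 °C. Compound or vehicle given iv (1 mL/kg) 2 min before AVP 30 mU/kg iv. ID50 is the dose inhibiting the maximal pressor response by 50%; n = 3, mean ± SEM.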

In assay [4] the target is Vasopressin V2 receptor (Rattus norvegicus, UniProt Q00788). The experiment in a line: Inhibitory activity against arginine vasopressin V2 receptor using [3H]AVP as radioligand in rat […] medulla. It counts as tissue-based. In short, it runs like this: as §1
The subject of assay [5] is Rattus norvegicus. Briefly: Diuretic effect was determined after peroral administration at a dose of 10 mg/kg in rats. It counts as functional, Urine. Particulars: route oral. In short, it runs like this:
(§2)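 Male Sprague Dawley rats (250–350 g) fasted 16–20 h, some also without water for 16–20 h. Compound or vehicle given orally. Spontaneously voided urine collected over 4 h in metabolic cages and reported as mL/4 h; n = 3, mean ± SEM.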

The target of assay [6] is Vasopressin V2 receptor (Homo sapiens, UniProt P30518). The experiment in a line: Inhibitory activity against human recombinant arginine vasopressin V2 receptor using [3H]AVP as radioligand in CHO cells. It counts as cell-based. Summed up:
as §1

The subject of assay [7] is Rattus norvegicus. The experiment in a line: Diuretic effect was determined after peroral administration at a dose of 30 mg/kg in rats. In kind it is functional, Urine. Particulars: route oral. Summed up:
as §2

Chain of Vasopressin V2 receptor (Homo sapiens, UniProt P30518) (P30518 whole entry): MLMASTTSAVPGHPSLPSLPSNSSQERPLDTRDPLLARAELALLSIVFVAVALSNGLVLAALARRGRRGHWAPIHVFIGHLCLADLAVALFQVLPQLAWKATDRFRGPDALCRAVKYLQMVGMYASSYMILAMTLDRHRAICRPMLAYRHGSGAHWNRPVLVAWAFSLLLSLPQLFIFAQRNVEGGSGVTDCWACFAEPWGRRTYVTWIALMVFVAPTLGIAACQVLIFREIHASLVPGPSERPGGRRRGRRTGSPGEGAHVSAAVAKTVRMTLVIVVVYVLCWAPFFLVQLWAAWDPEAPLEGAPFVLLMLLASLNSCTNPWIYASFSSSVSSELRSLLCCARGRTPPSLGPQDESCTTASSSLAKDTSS
Chain of Vasopressin V2 receptor (Rattus norvegicus, UniProt Q00788) (Q00788 whole entry): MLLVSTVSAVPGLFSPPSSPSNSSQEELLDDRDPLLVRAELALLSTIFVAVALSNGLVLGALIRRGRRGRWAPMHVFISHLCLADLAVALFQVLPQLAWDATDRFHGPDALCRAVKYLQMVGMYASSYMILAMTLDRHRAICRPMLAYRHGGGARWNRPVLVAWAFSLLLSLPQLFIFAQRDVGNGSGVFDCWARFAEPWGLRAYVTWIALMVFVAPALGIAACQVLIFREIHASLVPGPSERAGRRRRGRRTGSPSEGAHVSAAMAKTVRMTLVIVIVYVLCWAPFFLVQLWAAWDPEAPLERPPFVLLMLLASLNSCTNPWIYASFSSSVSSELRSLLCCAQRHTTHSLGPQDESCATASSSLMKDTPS

In general, IC50 refers to the concentration at which inhibition is half-maximal. As to `O=C(Nc1ccc(C(=O)N2CCCN(Cc3cccnc3)c3sccc32)cc1)c1ccccc1-c1ccccc1`, the IC50 was found to be 500 nM on Vasopressin V1 receptor [1], 700 nM on Vasopressin V1 receptor [2], 30 nM on Vasopressin V2 receptor [4] and 60 nM at Vasopressin V2 receptor [6]. For the same compound, in the assay on Rattus norvegicus [3], the ED50 stood at 0.14 mg/kg. The compound further had a Urine volume in the assay on Rattus norvegicus [5] of 1.2 ml 4hr-1.

On to `COc1cc(C(=O)N2CCCC(N(C)C)c3sccc32)ccc1NC(=O)c1ccccc1-c1ccccc1` (stereo not given), for which the Urine volume in the assay on Rattus norvegicus [7] stood at 12 ml 4hr-1; in the assay on Rattus norvegicus [5], 9.3 ml 4hr-1. For the same compound, the half-inhibitory concentration (IC50) amounted to 2000 nM on Vasopressin V1 receptor [1], 3000 nM on Vasopressin V1 receptor [2], 10 nM on Vasopressin V2 receptor [4] and 20 nM on Vasopressin V2 receptor [6]. Also, in the assay with Rattus norvegicus [3], the ED50 is over 0.3 mg/kg.

On to `O=C(Nc1ccc(C(=O)N2CCCN(CCN3CCCC3)c3sccc32)cc1)c1ccccc1-c1ccccc1`, for which the IC50 at Vasopressin V1 receptor [1] was 200 nM; at Vasopressin V1 receptor [2], 800 nM; on Vasopressin V2 receptor [4] it was 10 nM; on Vasopressin V2 receptor [6] it was 200 nM. Moreover, the ED50 with Rattus norvegicus [3] is over 0.3 mg/kg. This compound also returned a Urine volume in the assay on Rattus norvegicus [5] of 6.3 ml 4hr-1.

Consider `CN(C)CCN(C)CCCCOc1cc(C(=O)N2CCCCc3sccc32)ccc1NC(=O)c1ccccc1-c1ccccc1`, for which the IC50 on Vasopressin V1 receptor [1] stood at 20 nM; on Vasopressin V1 receptor [2], 5 nM; at Vasopressin V2 receptor [4] it was 8 nM; at Vasopressin V2 receptor [6], 80 nM. Further, the ED50 with Rattus norvegicus [3] was determined as 0.02 mg/kg. The same compound returned a Urine volume with Rattus norvegicus [5] of 10.2 ml 4hr-1.

On to `CN1CCN(CCN2CCCN(C(=O)c3ccc(NC(=O)c4ccccc4-c4ccccc4)cc3)c3ccsc32)CC1`, for which the IC50 on Vasopressin V1 receptor [1] was determined as 200 nM; at Vasopressin V1 receptor [2] it was 1000 nM; at Vasopressin V2 receptor [4], 10 nM; on Vasopressin V2 receptor [6], 50 nM. Besides, the ED50 with Rattus norvegicus [3] was over 0.3 mg/kg. Besides, the Urine volume in the assay on Rattus norvegicus [5] stood at 7.4 ml 4hr-1.

Turning to `CN(C)C1CCN(C(=O)COc2cc(C(=O)N3CCCCc4sccc43)ccc2NC(=O)c2ccccc2-c2ccccc2)CC1`, the IC50 came to 20 nM at Vasopressin V1 receptor [1], 50 nM at Vasopressin V1 receptor [2], 4 nM at Vasopressin V2 receptor [4] and 8 nM on Vasopressin V2 receptor [6]. The ED50 in the assay on Rattus norvegicus [3] was determined as 0.02 mg/kg. Also, the Urine volume with Rattus norvegicus [5] is reported as 15 ml 4hr-1.

`O=C(Nc1ccc(C(=O)N2CCCN(Cc3ccccc3)c3sccc32)cc1)c1ccccc1-c1ccccc1`: the IC50 came to 500 nM at Vasopressin V1 receptor [1], 400 nM at Vasopressin V1 receptor [2], 70 nM at Vasopressin V2 receptor [4] and 80 nM at Vasopressin V2 receptor [6]. In addition, in the assay on Rattus norvegicus [3], the ED50 is over 0.3 mg/kg.

On to `CN1CCCN(CC(=O)N2CCCN(C(=O)c3ccc(NC(=O)c4ccccc4-c4ccccc4)cc3)c3ccsc32)CC1`, for which the half-inhibitory concentration (IC50) at Vasopressin V1 receptor [1] was over 10000 nM; at Vasopressin V1 receptor [2] it was over 10000 nM; at Vasopressin V2 receptor [4], 100 nM; on Vasopressin V2 receptor [6], over 10000 nM.

On to `CCN(CC)C1CCN(C(=O)CCCOc2cc(C(=O)N3CCCCc4sccc43)ccc2NC(=O)c2ccccc2-c2ccccc2)CC1`, for which the IC50 was 4 nM on Vasopressin V1 receptor [1], 4 nM on Vasopressin V1 receptor [2], 6 nM at Vasopressin V2 receptor [4] and 9 nM at Vasopressin V2 receptor [6]. In addition, in the assay with Rattus norvegicus [3], the ED50 is 0.01 mg/kg. In the assay on Rattus norvegicus [5], this compound displayed a Urine volume of 18 ml 4hr-1.

Turning to `O=C(Nc1ccc(C(=O)N2CCCCc3sccc32)cc1OCCCC(=O)N1CCC(N2CCCCC2)CC1)c1ccccc1-c1ccccc1`, the IC50 at Vasopressin V1 receptor [1] was found to be 20 nM; at Vasopressin V1 receptor [2] it was 10 nM; on Vasopressin V2 receptor [4] it was 20 nM; at Vasopressin V2 receptor [6], 30 nM. In addition, in the assay with Rattus norvegicus [3], the ED50 was found to be 0.03 mg/kg. The Urine volume in the assay with Rattus norvegicus [5] is 8 ml 4hr-1.

With `CN1CCN(CCCCOc2cc(C(=O)N3CCCCc4sccc43)ccc2NC(=O)c2ccccc2-c2ccccc2)CC1`, the IC50 on Vasopressin V1 receptor [1] worked out at 3 nM; on Vasopressin V1 receptor [2], 5 nM; at Vasopressin V2 receptor [4], 7 nM; at Vasopressin V2 receptor [6], 1 nM. The ED50 with Rattus norvegicus [3] was under 0.01 mg/kg. Further, the Urine volume in the assay with Rattus norvegicus [5] is reported as 16.9 ml 4hr-1.

With `CN1CCCN(C(=O)CCCOc2cc(C(=O)N3CCCCc4sccc43)ccc2NC(=O)c2ccccc2-c2ccccc2)CC1`, the half-inhibitory concentration (IC50) at Vasopressin V1 receptor [1] is 20 nM; at Vasopressin V1 receptor [2], 50 nM; on Vasopressin V2 receptor [4], 3 nM; at Vasopressin V2 receptor [6] it was 10 nM. Also, in the assay on Rattus norvegicus [3], the ED50 worked out at 0.008 mg/kg. In addition, the Urine volume with Rattus norvegicus [5] is recorded as 19.1 ml 4hr-1.

As to `O=C(Nc1ccc(C(=O)N2CCCCc3sccc32)cc1O)c1ccccc1-c1ccccc1`, the half-inhibitory concentration (IC50) is 200 nM at Vasopressin V1 receptor [1], 60 nM on Vasopressin V1 receptor [2], under 10 nM at Vasopressin V2 receptor [4] and under 10 nM on Vasopressin V2 receptor [6]. In addition, the ED50 in the assay with Rattus norvegicus [3] is 0.04 mg/kg. The Urine volume with Rattus norvegicus [5] turned out to be 2.3 ml 4hr-1.

Turning to `CN1CCCN(CCCOc2cc(C(=O)N3CCCCc4sccc43)ccc2NC(=O)c2ccccc2-c2ccccc2)CC1`, the IC50 on Vasopressin V1 receptor [1] was 2 nM; on Vasopressin V1 receptor [2] it was under 1 nM; on Vasopressin V2 receptor [4], under 1 nM; at Vasopressin V2 receptor [6], 2 nM. Besides, the ED50 in the assay on Rattus norvegicus [3] was found to be 0.03 mg/kg. The same compound registered a Urine volume in the assay with Rattus norvegicus [5] of 18.3 ml 4hr-1.

For `CN1CCN(C(=O)CCCOc2cc(C(=O)N3CCCCc4sccc43)ccc2NC(=O)c2ccccc2-c2ccccc2)CC1`, the IC50 was 20 nM on Vasopressin V1 receptor [1], 10 nM on Vasopressin V1 receptor [2], 1 nM on Vasopressin V2 receptor [4] and 6 nM on Vasopressin V2 receptor [6]. In addition, the ED50 in the assay on Rattus norvegicus [3] was 0.03 mg/kg. Moreover, the Urine volume in the assay on Rattus norvegicus [5] was found to be 17.6 ml 4hr-1.

For the compound `CN(C)C1CCN(C(=O)CCCOc2cc(C(=O)N3CCCCc4sccc43)ccc2NC(=O)c2ccccc2-c2ccccc2)CC1`, the half-inhibitory concentration (IC50) on Vasopressin V1 receptor [1] was 6 nM; at Vasopressin V1 receptor [2], 3 nM; on Vasopressin V2 receptor [4] it was 3 nM; at Vasopressin V2 receptor [6], 20 nM. Also, the ED50 in the assay with Rattus norvegicus [3] came out at 0.005 mg/kg. For the same compound, the Urine volume in the assay on Rattus norvegicus [5] is on record as 22 ml 4hr-1.

For the compound `CN(C)CCN1CCCN(C(=O)c2ccc(NC(=O)c3ccccc3-c3ccccc3)cc2)c2ccsc21`, the IC50 at Vasopressin V1 receptor [1] came out at 300 nM; at Vasopressin V1 receptor [2] it was 400 nM; at Vasopressin V2 receptor [4], 20 nM; at Vasopressin V2 receptor [6], 80 nM. In addition, the ED50 in the assay on Rattus norvegicus [3] was found to be 0.31 mg/kg. Besides, in the assay on Rattus norvegicus [5], the Urine volume is reported as 6.7 ml 4hr-1.

The values are drawn from ChEMBL document CHEMBL1139452, “Synthesis and structure-activity relationships of 5,6,7,8-tetrahydro-4H-thieno[3,2-b]azepine derivatives: novel arginine vasopressin antagonists” (J Med Chem, 2004).
